Results gathered from unrelated publications.
Lines come from different studies, so protocols differ.
SLC6A2: Sodium-dependent noradrenaline transporter (SLC6A2, Homo sapiens, UniProt P23975)
Dual specificity calcium/calmodulin-dependent 3',5'-cyclic nucleotide phosphodiesterase 1B: Dual specificity calcium/calmodulin-dependent 3',5'-cyclic nucleotide phosphodiesterase 1B (Homo sapiens, UniProt Q01064)
GRM3: Metabotropic glutamate receptor 3 (GRM3, Homo sapiens, UniProt Q14832)
NPSR1: Neuropeptide S receptor (NPSR1, Homo sapiens, UniProt Q6W5P4)
Aldo-keto reductase family 1 member A1: Aldo-keto reductase family 1 member A1 (Rattus norvegicus, UniProt P51635)
TPR: Trypanothione reductase (TPR, Trypanosoma cruzi, UniProt P28593)
PTPN12: Tyrosine-protein phosphatase non-receptor type 12 (PTPN12, Homo sapiens, UniProt Q05209)
Fructose-1,6-bisphosphatase 1: Fructose-1,6-bisphosphatase 1 (Mus musculus, UniProt Q9QXD6)

SMILES | target | read-out | action | method | pH | notes | IC50
Fc1ccc(C(c2ccc(F)cc2)c2nnnn2CCCCN2CCC(c3ccccc3)CC2)cc1 | SLC6A2 | transporter uptake | inhibitor | – | – | – | 0.675 µM
CSc1ccc(/C=C2/C(C)=C(CC(=O)O)c3cc(F)ccc32)cc1 | Dual specificity calcium/calmodulin-dependent 3',5'-cyclic nucleotide phosphodiesterase 1B | enzyme activity | inhibitor | – | – | – | > 100 µM
CN1CCN(c2ccc(Nc3ncc4cc(C#N)c(=O)n(C5CCCC5)c4n3)cc2)CC1 | Fibroblast growth factor receptor 4 (FGFR4, Homo sapiens, UniProt P22455) | enzyme activity | inhibitor | – | – | – | 1.53 µM
COc1ccc(-c2cc(C(N)=O)ncc2OCc2ccn(C)n2)c(F)c1 | GRM3 | ion flux | antagonist | – | – | – | > 10 µM
COc1ccc(-n2cnc3c(c2=N)C(c2cccc(OC)c2)c2c(ccc4ccccc24)O3)cc1 (centres unmarked) | NPSR1 | calcium signal | antagonist | – | – | – | 4.38 µM
COc1ccc2nc(/N=C3/NC(=O)C(=Cc4ccccc4)S3)sc2c1 | Aldo-keto reductase family 1 member A1 | enzyme activity | inhibitor | absorbance | pH 7.2 | – | > 50 µM
COc1ccccc1C1c2c(ncn(-c3ccccc3)c2=N)Oc2ccc3ccccc3c21 (centres unmarked) | NPSR1 | calcium signal | antagonist | – | – | – | 5.52 µM
COc1ccc2c(Oc3ccc4c(C(=O)Nc5ccccc5N)cccc4c3)ccnc2c1 | Tyrosine-protein kinase Fgr (FGR, Homo sapiens, UniProt P09769) | enzyme activity | inhibitor | – | – | – | > 0.5 µM
Fc1ccc(C(c2ccc(F)cc2)c2nnnn2CCCCN2CCC(Cc3ccccc3)CC2)cc1 | SLC6A2 | transporter uptake | inhibitor | – | – | – | 0.298 µM
COc1ccc(-c2cc(C(N)=O)ncc2OCc2noc(C)n2)c(F)c1 | GRM3 | ion flux | antagonist | – | – | – | > 10 µM
O=c1[nH]c(=S)n(Cc2ccc(Cl)cc2CNCC(F)(F)F)c2cc[nH]c12 | Myeloperoxidase (MPO, Homo sapiens, UniProt P05164) | enzyme activity | inhibitor | – | – | – | 0.035 µM
COc1ccc(C2=NN(C3CCCCCC3)C(=O)[C@@H]3CC=CC[C@H]23)cc1-c1ccc(C(N)=O)cc1 (relative stereo) | Dual specificity calcium/calmodulin-dependent 3',5'-cyclic nucleotide phosphodiesterase 1B | enzyme activity | inhibitor | – | – | – | > 10 µM
c1ccc(CCC2CCN(CCCn3nnnc3C(c3ccccc3)c3ccccc3)CC2)cc1 | SLC6A2 | transporter uptake | inhibitor | – | – | – | 0.41 µM
O=C(O)C1=CC(=C(c2ccc(O)c(C(=O)O)c2)c2ccc(O)c(C(=O)O)c2)C=CC1=O | TPR | enzyme activity | inhibitor | absorbance | – | – | 0.176 µM
COc1ccc(-c2cc(C(N)=O)ncc2OCc2cnc(OC)nc2)c(F)c1 | GRM3 | ion flux | antagonist | – | – | – | > 10 µM
Nc1ncnc2c1C(c1ccccc1)c1c(ccc3ccccc13)O2 (centres unmarked) | NPSR1 | cAMP | antagonist | TR-FRET | – | – | 7.72 µM
COc1ccc2nc(/N=C3/NC(=O)C(=Cc4ccc(O)c(OC)c4)S3)sc2c1 | Aldo-keto reductase family 1 member A1 | enzyme activity | inhibitor | absorbance | pH 7.2 | – | 0.61 µM
COc1cccc(C2c3c(ncn(-c4ccccn4)c3=N)Oc3ccc4ccccc4c32)c1 (centres unmarked) | NPSR1 | calcium signal | antagonist | – | – | – | 5.51 µM
OC(c1ccccc1)c1ccccc1 | TPR | enzyme activity | inhibitor | absorbance | – | – | > 100 µM
CC(=O)N[C@@H](Cc1c[nH]c2ccccc12)C(=O)N[C@@H](CCC(=O)C=[N+]=[N-])C(=O)OC(C)C | Glutaminase kidney isoform, mitochondrial (GLS, Homo sapiens, UniProt O94925) | enzyme activity | inhibitor | radiometric | – | – | > 1000 µM
CN[C@H]1CC[C@@H](c2ccc(Cl)c(Cl)c2)c2ccccc21 | PTPN12 | enzyme activity | inhibitor | fluorescence | – | – | 55 µM
O=P(O)(O)OC[C@H]1O[C@@](CO)(OP(=O)(O)O)[C@@H](O)[C@@H]1O | Fructose-1,6-bisphosphatase 1 | enzyme activity | inhibitor | – | – | – | 1.69 µM
OC[C@@H]1[C@@H](O)[C@H](O)[C@@H](O)[C@@H]2O[C@H]12 | bglA (Thermotoga maritima, UniProt Q08638) | enzyme activity | inhibitor | – | pH 6.8 | with preincubation | 0.37 µM
O=C1c2ccccc2C(=O)c2c(O)c(O)cc(O)c21 | PTPN12 | enzyme activity | inhibitor | fluorescence | – | – | 7 µM
COc1cccc(C2c3c(ncn(-c4ccccc4OC)c3=N)Oc3ccc4ccccc4c32)c1 (centres unmarked) | NPSR1 | calcium signal | antagonist | – | – | – | 1.1 µM
Clc1ccc(C(c2ccccc2)c2nnnn2CCCCN2CCN(CC=Cc3ccccc3)CC2)cc1 (centres unmarked) | SLC6A2 | transporter uptake | inhibitor | – | – | – | 0.985 µM
N=c1n(CCN2CCCCC2)c2ccccc2n1CC(O)c1ccc(Cl)c(Cl)c1 (centres unmarked) | TPR | enzyme activity | inhibitor | – | – | – | ≤ 10 µM

SMILES | target | read-out | action | method | pH | notes | IC50
COc1ccc2nc(/N=C3/NC(=O)C(=Cc4cc(I)c(O)c(OC)c4)S3)sc2c1 | Aldo-keto reductase family 1 member A1 | enzyme activity | inhibitor | absorbance | pH 7.2 | – | > 50 µM
ClCCOC1c2ccccc2CCc2ccccc21 | TPR | enzyme activity | inhibitor | absorbance | – | – | 29.7 µM
N=c1n(CCN2CCCCC2)c2ccccc2n1CC(O)COc1ccc(Cl)cc1Cl (centres unmarked) | TPR | enzyme activity | inhibitor | – | – | – | ≤ 10 µM
O=C1c2ccccc2-c2cccc3cccc1c23 | PTPN12 | enzyme activity | inhibitor | fluorescence | – | – | > 150 µM
CCCc1ccccc1 | TPR | enzyme activity | inhibitor | absorbance | – | – | > 100 µM
COc1ccc(-c2cc(C(N)=O)ncc2OCc2ccnc(F)c2)c(F)c1 | GRM3 | ion flux | antagonist | – | – | – | > 10 µM
CCN(CC)C(=S)SSC(=S)N(CC)CC | PTPN12 | enzyme activity | inhibitor | fluorescence | – | – | > 500 µM
Cc1ccc(OCC(O)Cn2c(=N)n(CCN3CCCCC3)c3ccccc32)cc1 (centres unmarked) | TPR | enzyme activity | inhibitor | – | – | – | ≤ 10 µM
Cc1cnc(-c2ccc(-c3ccc(NC(=O)Nc4c(F)cc(F)cc4F)cc3F)c3c2C(=O)NC3)[nH]1 | Serine/threonine-protein kinase/endoribonuclease IRE2 (ERN2, Homo sapiens, UniProt Q76MJ5) | enzyme activity | inhibitor | – | – | – | 0.0148 µM
COc1cc(/C=C2\SC(=O)NC2=O)cc(F)c1OCCNc1nc2c(cnn2C2CCCC2)c(=O)[nH]1 | Dual specificity calcium/calmodulin-dependent 3',5'-cyclic nucleotide phosphodiesterase 1B | enzyme activity | inhibitor | – | – | – | 0.0151 µM
CCN(CC)CCn1c(=N)n(CC(=O)c2ccc(C)cc2)c2ccccc21 | TPR | enzyme activity | inhibitor | – | – | – | ≤ 10 µM
O=S(=O)(Nc1nc2cc(Cl)ccc2o1)c1cc(Cl)ccc1Cl | Fructose-1,6-bisphosphatase 1 | enzyme activity | inhibitor | – | – | – | 4.58 µM
Clc1ccc(C(c2ccccc2)c2nnnn2CCCCN2CCC(CCCc3ccccc3)CC2)cc1 (centres unmarked) | SLC6A2 | transporter uptake | inhibitor | – | – | – | 0.232 µM
COc1ccc(-c2cc(C(N)=O)ncc2OCc2ccnc(C)c2)c(F)c1 | GRM3 | ion flux | antagonist | – | – | – | > 10 µM
O=C(O)c1cc(O)c2c(c1)[C@H]([C@H]1c3cc(C(=O)O)cc(O)c3C(=O)c3c(O[C@@H]4O[C@H](CO)[C@@H](O)[C@H](O)[C@H]4O)cccc31)c1cccc(O[C@@H]3O[C@H](CO)[C@@H](O)[C@H](O)[C@H]3O)c1C2=O | PTPN12 | enzyme activity | inhibitor | – | – | – | 0.2 µM
Clc1ccc2c(c1)N(CCCN1CCN(CCCc3ccccc3)CC1)c1ccccc1S2 | TPR | enzyme activity | inhibitor | absorbance | – | – | 0.75 µM
COc1cccc(C2c3c(ncn(-c4cccc(C)c4)c3=N)Oc3ccc4ccccc4c32)c1 (centres unmarked) | NPSR1 | calcium signal | antagonist | – | – | – | 4.38 µM
COc1ccc2nc(/N=C3/NC(=O)C(=Cc4ccc(O)cc4)S3)sc2c1 | Aldo-keto reductase family 1 member A1 | enzyme activity | inhibitor | absorbance | pH 7.2 | – | 1.24 µM
Cc1ccc(C(=O)Nc2ccc(S(=O)(=O)O)c3cc(S(=O)(=O)O)cc(S(=O)(=O)O)c23)cc1NC(=O)c1cccc(NC(=O)Nc2cccc(C(=O)Nc3cc(C(=O)Nc4ccc(S(=O)(=O)O)c5cc(S(=O)(=O)O)cc(S(=O)(=O)O)c45)ccc3C)c2)c1 | PTPN12 | enzyme activity | inhibitor | – | – | – | 11 µM
BrCCCc1ccccc1 | TPR | enzyme activity | inhibitor | absorbance | – | – | > 100 µM
Cc1nn2c(-c3c(C)nn(C)c3-c3ccc(C(F)(F)F)cc3)nc(CO)c2c(=O)[nH]1 | Dual specificity calcium/calmodulin-dependent 3',5'-cyclic nucleotide phosphodiesterase 1B | enzyme activity | inhibitor | – | – | – | 5.26 µM
CCN(CC)CCn1c(=N)n(CC(O)c2ccc(Cl)c(Cl)c2)c2ccccc21 (centres unmarked) | TPR | enzyme activity | inhibitor | – | – | – | ≤ 10 µM
COc1cccc(C2c3c(ncn(-c4cccc(C#N)c4)c3=N)Oc3ccc4ccccc4c32)c1 (centres unmarked) | NPSR1 | calcium signal | antagonist | – | – | – | 4.38 µM
COc1ccc(-c2cc(C(N)=O)ncc2OCc2ccc(F)nc2)c(F)c1 | GRM3 | ion flux | antagonist | – | – | – | > 10 µM
COc1cccc(C2c3c(ncn(-c4ccncc4)c3=N)Oc3ccc4ccccc4c32)c1 (centres unmarked) | NPSR1 | cAMP | antagonist | TR-FRET | – | – | 19.4 µM
O=C(Oc1cc(O)cc2c1C[C@@H](OC(=O)c1cc(O)c(O)c(O)c1)[C@@H](c1cc(O)c(O)c(O)c1)O2)c1cc(O)c(O)c(O)c1 | PTPN12 | enzyme activity | inhibitor | fluorescence | – | – | 0.02 µM
